In ChEMBL document CHEMBL5260861, “Examination of aminophenol-containing compounds designed as antiproliferative agents and potential atypical retinoids” (2023):
Active and inactive are the calls of the source. The calls are words filed in the database; no cut-off is given here.

Assays:
PC-3 [1] = experiment: Antiproliferative activity against human PC-3 cells assessed as inhibition of cell growth at 4 to 10 uM incubated for 72 hrs by MTT assay; assay type: functional, cell-based; settings: dose 4-10 µM
In short: (§1)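 Cells seeded at 1–4 × 10^4 cells/mL in RPMI 1640 with 10% FBS and 1 mM HEPES, 37 °C, 5% CO2. After 24 h, compounds added at various concentrations for 72 h; controls received 0.1% DMSO. Viable cells measured by MTT. Percent net growth calculated relative to control, correcting for initial absorbance. Mean ± SD (n = 3).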

MCF7 [2] = experiment: Antiproliferative activity against human MCF7 cells assessed as inhibition of cell growth at 4 uM incubated for 72 hrs by MTT assay; assay type: functional; in short: as §1
MCF7 [3] = experiment: Antiproliferative activity against human MCF7 cells assessed as inhibition of cell growth at 4 to 10 uM incubated for 72 hrs by MTT assay; assay type: functional, cell-based; settings: dose 4-10 µM; in short: as §1
[4] = biological target: T1, Retinoic acid receptor alpha (Homo sapiens) (UniProt P10276); experiment: Agonist activity at human RAR-alpha assessed as receptor transactivation at 500 to 20000 nM incubated for 24 hrs by luciferase reporter gene assay; settings: dose 500-20000 nM
T1 sequence (whole entry): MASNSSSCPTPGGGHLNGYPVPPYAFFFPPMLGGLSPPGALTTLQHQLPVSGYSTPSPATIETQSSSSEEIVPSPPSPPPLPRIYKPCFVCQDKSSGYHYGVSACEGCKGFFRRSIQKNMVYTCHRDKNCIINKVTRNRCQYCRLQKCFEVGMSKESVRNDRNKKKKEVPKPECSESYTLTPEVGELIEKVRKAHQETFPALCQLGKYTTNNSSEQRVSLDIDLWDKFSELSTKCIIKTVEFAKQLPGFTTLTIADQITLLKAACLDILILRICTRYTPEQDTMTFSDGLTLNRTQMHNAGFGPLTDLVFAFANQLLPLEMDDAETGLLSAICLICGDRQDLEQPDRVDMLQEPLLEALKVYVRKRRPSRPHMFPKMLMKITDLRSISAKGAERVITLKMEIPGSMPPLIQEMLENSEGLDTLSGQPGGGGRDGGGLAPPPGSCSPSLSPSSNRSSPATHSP
In short: (§2)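 INDIGO RARα or RXRα reporter cells seeded, then medium containing compound added (0.5, 1, 4, 10, 20 μM); 24 h at 37 °C. Medium removed, luciferase detection reagent added, light emission read. 9-cis-retinoic acid (0.5–500 nM) served as positive control. Three replicate wells per vehicle control; mean ± SD (n = 3).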

MCF7 [5] = experiment: Effect in Bcl-xL protein expression in human MCF7 cells at 10 uM incubated for 72 hrs by immunoblotting analysis; assay type: functional, cell-based
In short: (§3)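 Cells seeded at 2 × 10^4 cells/mL and grown 24 h, then given 10 μM compound or DMSO for 72 h. Whole-cell lysates prepared in NP40 buffer (25 mM Tris-HCl pH 8, 150 mM NaCl, 0.5% NP40, NaF, Na3VO4, protease inhibitors), quantified by BCA. Lysates run on SDS-PAGE and blotted. Probed for Bcl-2, Bcl-xL, ERK/p-ERK, Akt/p-Akt and β-actin. Control set to 1.0; mean ± SD (n = 3).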

MCF7 [6] = experiment: Inhibition of Akt phosphorylation in human MCF7 cells assessed as decrease in phosphorylated Akt level at 10 uM incubated for 72 hrs by immunoblotting analysis; assay type: cell-based; in short: as §3
[7] = biological target: T2, Retinoic acid receptor RXR-alpha (Homo sapiens) (UniProt P19793); experiment: Agonist activity at human RXR-alpha assessed as receptor transactivation at 500 to 20000 nM incubated for 24 hrs by luciferase reporter gene assay; settings: dose 500-20000 nM; in short: as §2
T2 sequence (whole entry): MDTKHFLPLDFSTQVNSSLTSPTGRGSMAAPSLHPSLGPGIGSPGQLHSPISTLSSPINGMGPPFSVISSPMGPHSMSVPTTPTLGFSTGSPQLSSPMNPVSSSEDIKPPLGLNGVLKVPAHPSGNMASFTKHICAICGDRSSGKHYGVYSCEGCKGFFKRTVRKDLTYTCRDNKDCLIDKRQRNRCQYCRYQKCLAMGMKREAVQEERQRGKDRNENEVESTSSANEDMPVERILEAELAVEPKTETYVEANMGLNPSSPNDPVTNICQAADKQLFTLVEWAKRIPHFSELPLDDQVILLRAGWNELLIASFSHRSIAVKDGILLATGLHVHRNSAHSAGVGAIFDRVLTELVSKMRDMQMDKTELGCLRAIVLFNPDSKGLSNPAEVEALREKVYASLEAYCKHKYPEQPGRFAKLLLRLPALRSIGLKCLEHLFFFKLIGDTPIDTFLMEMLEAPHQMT

PC-3 [8] = experiment: Inhibition of ERK phosphorylation in human PC-3 cells at 10 uM incubated for 72 hrs by immunoblotting analysis; assay type: cell-based; in short: as §3
MCF7 [9] = experiment: Inhibition of ERK phosphorylation in human MCF7 cells at 10 uM incubated for 72 hrs by immunoblotting analysis; assay type: cell-based; in short: as §3
MCF7 [10] = experiment: Induction of apoptosis in human MCF7 cells assessed as accumulation of cells at subG1 phase at 10 uM incubated for 24 hrs by propidium iodide staining based flow cytometry; assay type: functional, cell-based
In short: (§4)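 Cells seeded at 2 × 10^4 cells/mL and grown 24 h, then given 10 μM compound or DMSO for 24 h. Harvested cells fixed in 70% ethanol at 4 °C overnight, washed twice with PBS, and treated with 100 μg/mL RNase A (37 °C, 30 min). Stained with 10 μg/mL propidium iodide; cell cycle analysed by flow cytometry.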

PC-3 [11] = experiment: Inhibition of Akt phosphorylation in human PC-3 cells assessed as decrease in phosphorylated Akt level at 10 uM incubated for 72 hrs by immunoblotting analysis; assay type: cell-based; in short: as §3
MCF7 [12] = experiment: Induction of autophagy in human MCF7 cells assessed as increase in LC3-II protein expression at 10 uM incubated for 72 hrs by immunoblotting analysis relative to control; assay type: functional
In short: (§5)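 Cells seeded at 2 × 10^4 cells/mL and grown 24 h at 37 °C in 5% CO2 in RPMI 1640 with 10% FBS and 1 mM HEPES. They were then treated 72 h with compound at 10 μM or with DMSO control. Whole-cell lysates were made in NP40 buffer, protein measured by BCA, and samples run on SDS-PAGE. LC3 was probed with β-actin as loading control. Control was set to 1.0; mean ± SD, n = 3.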

PC-3 [13] = experiment: Induction of apoptosis in human PC-3 cells assessed as accumulation of cells at subG1 phase at 10 uM incubated for 24 hrs by propidium iodide staining based flow cytometry; assay type: functional, cell-based; in short: as §4
MCF7 [14] = experiment: Effect on Bcl-2 protein expression in human MCF7 cells at 10 uM incubated for 72 hrs by immunoblotting analysis; assay type: functional, cell-based; in short: as §3
PC-3 [15] = experiment: Effect in Bcl-2 protein expression in human PC-3 cells at 10 uM incubated for 72 hrs by immunoblotting analysis; assay type: functional, cell-based; in short: as §3
PC-3 [16] = experiment: Antiproliferative activity against human PC-3 cells assessed as inhibition of cell growth at 4 uM incubated for 72 hrs by MTT assay; assay type: functional; in short: as §1
PC-3 [17] = experiment: Antiproliferative activity against human PC-3 cells assessed as inhibition of cell growth at 10 uM incubated for 72 hrs by MTT assay; assay type: functional; in short: as §1
PC-3 [18] = experiment: Induction of cell cycle arrest in human PC-3 cells at 10 uM incubated for 24 hrs by propidium iodide staining based flow cytometry; assay type: functional; in short: as §4
MCF7 [19] = experiment: Induction of cell cycle arrest in human MCF7 cells at 10 uM incubated for 24 hrs by propidium iodide staining based flow cytometry; assay type: functional; in short: as §4
PC-3 [20] = experiment: Effect in Bcl-xL protein expression in human PC-3 cells at 10 uM incubated for 72 hrs by immunoblotting analysis; assay type: functional, cell-based; in short: as §3
PC-3 [21] = experiment: Induction of autophagy in human PC-3 cells assessed as increase in LC3-II protein expression at 10 uM incubated for 72 hrs by immunoblotting analysis relative to control; assay type: functional; in short: as §5
MCF7 [22] = experiment: Antiproliferative activity against human MCF7 cells assessed as inhibition of cell growth at 1 to 10 uM incubated for 72 hrs by MTT assay; assay type: functional, cell-based; settings: dose 1-10 µM; in short: as §1
PC-3 [23] = experiment: Antiproliferative activity against human PC-3 cells assessed as inhibition of cell growth at 1 uM incubated for 72 hrs by MTT assay; assay type: functional; in short: as §1
MCF7 [24] = experiment: Antiproliferative activity against human MCF7 cells assessed as inhibition of cell growth at 10 uM incubated for 72 hrs by MTT assay; assay type: functional; in short: as §1
MCF7 [25] = experiment: Antiproliferative activity against human MCF7 cells assessed as inhibition of cell growth incubated for 72 hrs by MTT assay; assay type: functional, cell-based; settings: dose 1-10 µM; in short: as §1
PC-3 [26] = experiment: Antiproliferative activity against human PC-3 cells assessed as inhibition of cell growth incubated for 72 hrs by MTT assay; assay type: functional, cell-based; settings: dose 1-10 µM; in short: as §1
PC-3 [27] = experiment: Antiproliferative activity against human PC-3 cells assessed as inhibition of cell growth at 1 to 10 uM incubated for 72 hrs by MTT assay; assay type: functional, cell-based; settings: dose 1-10 µM; in short: as §1

Structure (SMILES): O=C(O)CCCCCCC(=O)Nc1ccc(O)cc1
- Activity (PC-3 [1]): inactive
- inhibition at 4 µM (MCF7 [2]): 30%
- Activity (MCF7 [3]): Active

Structure (SMILES): O=C(O)CCCCCCCCCCC(=O)Nc1ccc(O)cc1
- Activity [4]: inactive
- Activity (MCF7 [5]): inactive
- inhibition (MCF7 [6]): Active
- Activity [7]: inactive
- inhibition (PC-3 [8]): inactive
- inhibition (MCF7 [9]): inactive
- Activity (MCF7 [10]): inactive
- inhibition (PC-3 [11]): 35%
- inhibition at 4 µM (MCF7 [2]): 40%
- fold change (FC) (MCF7 [12]): 1.6
- Activity (PC-3 [13]): inactive
- Activity (MCF7 [14]): inactive
- Activity (PC-3 [15]): inactive
- inhibition at 4 µM (PC-3 [16]): 54%
- inhibition at 10 µM (PC-3 [17]): 70%
- Activity (PC-3 [18]): inactive
- Activity (MCF7 [3]): Active
- Activity (MCF7 [19]): inactive
- Activity (PC-3 [20]): inactive
- fold change (FC) (PC-3 [21]): 1.5

Structure (SMILES): COC(=O)CCCCCCC(=O)Nc1ccc(O)cc1
- Activity (MCF7 [22]): inactive

Structure (SMILES): CCCCCCCCCCNc1ccc(O)cc1
- inhibition at 1 µM (PC-3 [23]): 65%
- inhibition at 4 µM (MCF7 [2]): 31%
- inhibition at 10 µM (MCF7 [24]): 51%
- Activity (MCF7 [25]): Dose-Dependent Effect
- Activity (PC-3 [26]): Dose-Dependent Effect

Structure (SMILES): COC(=O)CCCCCCCCCNc1ccc(O)cc1
- Activity (MCF7 [22]): inactive

Structure (SMILES): O=C(O)CCCCCCCCCNc1ccc(O)cc1
- Activity (PC-3 [27]): inactive
- Activity (MCF7 [22]): inactive

Structure (SMILES): CC1=C(/C=C/C(C)=C/C=C/C(C)=C/C(=O)O)C(C)(C)CCC1 [TRETINOIN]
- inhibition at 4 µM (MCF7 [2]): 37%
- inhibition at 4 µM (PC-3 [16]): 18%

Structure (SMILES): CCCCCCCCCCCC(=O)Nc1ccc(O)cc1
- Activity (PC-3 [1]): Active
- inhibition at 10 µM (PC-3 [17]): 24%
- Activity (MCF7 [3]): inactive

Structure (SMILES): CCCCCCCCCCCCNc1ccc(O)cc1
- inhibition at 1 µM (PC-3 [23]): 91%
- inhibition at 4 µM (MCF7 [2]): 61%
- inhibition at 10 µM (MCF7 [24]): 73%
- Activity (MCF7 [25]): Dose-Dependent Effect
- Activity (PC-3 [26]): Dose-Dependent Effect
